Laboratory results published in ChEMBL document CHEMBL1140214, “Antitumor activity of new substituted 3-(5-imidazo[2,1-b]thiazolylmethylene)-2-indolinones and 3-(5-imidazo[2,1-b]thiadiazolylmethylene)-2-indolinones: selectivity against colon tumor cells and effect on cell cycle-related events” (2008).
One block for each molecule: values may come before it. The source made the active and inactive calls. The rule behind the calls is not given here.

Legend:
[1] = Antitumor activity against human CNS cancer cells after 48 hrs by SRB assay; type: functional, Cancer cell lines; details: for TGI: read-out: pTGI (converted)
How it was run: (§1)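 NCI 60-cell panel two-stage screen: a single-dose pass at 10^-5 M, then five-dose testing for active compounds. Compounds were dissolved in DMSO and tested at five 10-fold dilutions, the highest 10^-4 M (10^-3 M in some cases). Results are given as the negative log molar concentration at three end points: pGI50, pTGI (total growth inhibition) and pLC50. Means are panel-subtype averages.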

NSCLC = assay: Antitumor activity against human NSCLC cells after 48 hrs by SRB assay; type: functional; details: for GI50 / TGI: Homo sapiens, NSCLC, 48 h; for TGI: read-out: pTGI (converted); how it was run: as §1
[2] = target: T1, Ornithine decarboxylase (Homo sapiens) (UniProt P11926); assay: Inhibition of ornithine decarboxylase in human HT-29 cells assessed as release of radioactive CO2 from [14C-carboxyl] ornithine; type: cell-based
T1 sequence (whole entry): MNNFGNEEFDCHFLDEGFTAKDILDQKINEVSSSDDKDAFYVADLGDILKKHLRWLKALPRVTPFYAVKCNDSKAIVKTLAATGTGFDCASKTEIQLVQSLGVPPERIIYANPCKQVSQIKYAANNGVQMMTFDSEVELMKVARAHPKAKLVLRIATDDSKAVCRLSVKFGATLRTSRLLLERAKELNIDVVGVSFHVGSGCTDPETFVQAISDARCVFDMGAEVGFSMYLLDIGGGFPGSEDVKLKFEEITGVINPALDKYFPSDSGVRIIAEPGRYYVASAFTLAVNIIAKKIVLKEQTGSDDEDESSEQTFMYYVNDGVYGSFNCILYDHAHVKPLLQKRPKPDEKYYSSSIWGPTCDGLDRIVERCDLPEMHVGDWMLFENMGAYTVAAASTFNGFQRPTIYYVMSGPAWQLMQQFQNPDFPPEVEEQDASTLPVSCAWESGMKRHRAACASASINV
How it was run: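 Extracts were taken from HT-29 cells after 24 h exposure to the indicated concentrations of test compound or vincristine. ODC activity was read as 14CO2 released from [14C-carboxyl]ornithine. Mean ± SEM, n=3.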

[3] = Antitumor activity against human Colon cancer cells after 48 hrs by SRB assay; type: functional, Cancer cell lines; details: for GI50 / TGI: Homo sapiens, Cancer cell lines, 48 h; for TGI: read-out: pTGI (converted); how it was run: as §1
Leukemia cell = assay: Antitumor activity against human Leukemia cells after 48 hrs by SRB assay; type: functional; details: for GI50 / TGI: Homo sapiens, Leukemia cell, 48 h; for TGI: read-out: pTGI (converted); how it was run: as §1
Melanoma cell = assay: Antitumor activity against human Melanoma cells after 48 hrs by SRB assay; type: functional; details: for TGI: read-out: pTGI (converted); how it was run: as §1
[4] = Antitumor activity against human renal cancer cells after 48 hrs by SRB assay; type: functional, Cancer cell lines; details: for GI50 / TGI: Homo sapiens, Cancer cell lines, 48 h; for TGI: read-out: pTGI (converted); how it was run: as §1
[5] = Antitumor activity against human prostate cancer cells after 48 hrs by SRB assay; type: functional, Cancer cell lines; how it was run: as §1
[6] = Antitumor activity against human Breast cancer cells after 48 hrs by SRB assay; type: functional, Cancer cell lines; details: for GI50 / TGI: Homo sapiens, Cancer cell lines, 48 h; for TGI: read-out: pTGI (converted); how it was run: as §1
[7] = Antitumor activity against human ovarian cancer cells after 48 hrs by SRB assay; type: functional, Cancer cell lines; details: for GI50 / TGI: Homo sapiens, Cancer cell lines, 48 h; for TGI: read-out: pTGI (converted); how it was run: as §1
HT-29 [8] = assay: Cell cycle arrest in human HT-29 cells assessed as accumulation at G2/M phase at 30 nM after 24 hrs by flow cytometry; type: functional, cell-based
How it was run: (§2)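 HT-29 cells were grown in RPMI 1640 with 10% FBS and 2 mM L-glutamine at 37 °C, 5% CO2, and treated 24 h after plating at 2 × 10^4 cells/cm^2. Exposure was 24 h at 0.5–2 µM test compound or 30 nM vincristine, with DMSO controls. Cells were stained with propidium iodide, RNase and NP-40 for 30 min in the dark, then DNA content was read by flow cytometry. Mean ± SEM, n=3.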

HT-29 [9] = assay: Cell cycle arrest in human HT-29 cells assessed as accumulation at G2/M phase after 24 hrs by flow cytometry; type: functional, cell-based; how it was run: as §2
HT-29 [10] = assay: Inhibition of cell proliferation in human HT-29 cells at 2 uM; type: functional, cell-based
How it was run: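 HT-29 cells in RPMI 1640 with 10% FBS were exposed to compound in fresh medium 24 h after plating, with DMSO controls. Cells were counted daily and viability was checked by Trypan blue exclusion.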

HT-29 [11] = assay: Cell cycle arrest in human HT-29 cells assessed as accumulation at G2/M phase at 2 uM after 24 hrs by flow cytometry; type: functional; how it was run: as §2
HT-29 [12] = assay: Increase in cellular tubulin condensation in human HT-29 cells at 1 uM after 24 hrs using DAPI staining by immunofluorescence technique; type: functional, cell-based
How it was run: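 HT-29 cells on glass coverslips at 1 × 10^4 cells/cm^2 were treated 24 h at 1 µM, or with 30 nM vincristine. After fixation they were stained overnight at 4 °C with anti-α-tubulin mouse monoclonal, then 1 h at room temperature with FITC anti-mouse IgG, and counterstained with DAPI. Imaging was by laser scanning confocal microscopy.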

HT-29 [13] = assay: Induction of apoptosis in human HT-29 cells assessed as caspase activity after 48 hrs by fluorimetric assay; type: functional, cell-based
How it was run: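 DEVDase (caspase) activity was measured fluorometrically in extracts of HT-29 cells treated for 24 or 48 h at the indicated concentrations.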

[14] = Homo sapiens, Cancer cell lines, 48 h, read-out: pGI50 (converted)
[15] = Homo sapiens, Cancer cell lines, 48 h
[16] = Homo sapiens, Melanoma cell, 48 h, read-out: pGI50 (converted)
[17] = Homo sapiens, Melanoma cell, 48 h

SMILES: CC[C@]1(O)C[C@H]2CN(CCc3c([nH]c4ccccc34)[C@@](C(=O)OC)(c3cc4c(cc3OC)N(C=O)[C@H]3[C@@](O)(C(=O)OC)[C@H](OC(C)=O)[C@]5(CC)C=CCN6CC[C@]43[C@@H]65)C2)C1.O=S(=O)(O)O [VINCRISTINE SULFATE]
GI50 [1, 14]: 0.126 µM
TGI [1, 15]: 6.31 µM
GI (NSCLC): 0.25 µM
GI50 (NSCLC): 0.251 µM
TGI (NSCLC): 15.8 µM
Activity [2]: Active
GI [3]: 0.1 µM
GI50 [3]: 0.1 µM
TGI [3]: 3.98 µM
GI (Leukemia cell): 0.1 µM
GI50 (Leukemia cell): 0.1 µM
TGI (Leukemia cell): 15.8 µM
GI50 (Melanoma cell; [16]): 0.158 µM
CC50 (Melanoma cell; Homo sapiens, Melanoma cell, 48 h, read-out: pLC50 (the source's name) (converted)): 251 µM
TGI (Melanoma cell; [17]): 7.94 µM
GI [4]: 0.32 µM
GI50 [4]: 0.316 µM
TGI [4]: 20 µM
GI [5]: 0.13 µM
GI50 [5, 15]: 0.126 µM
TGI ([5]; Homo sapiens, Cancer cell lines, 48 h, read-out: pTGI (converted)): 6.31 µM
GI [6]: 0.32 µM
GI50 [6]: 0.316 µM
TGI [6]: 7.94 µM
GI [7]: 0.32 µM
GI50 [7]: 0.316 µM
TGI [7]: 20 µM
Activity (HT-29 [8]): Active

GI50 (Leukemia cell): 3.39 µM
GI50 (Melanoma cell): 7.41 µM
GI50 (Melanoma cell; [16]): 7.41 µM
SMILES: Cc1cn2c(/C=C3/C(=O)N(C)c4ccc(O)cc43)c(C)nc2s1
GI50 [1]: 4.57 µM
GI50 [1, 14]: 4.57 µM
TGI [1, 15]: 37.2 µM
GI (NSCLC): 12.88 µM
GI50 (NSCLC): 12.9 µM
TGI (NSCLC): 67.6 µM
GI [3]: 3.89 µM
GI50 [3]: 3.89 µM
TGI [3]: 56.2 µM
GI (Leukemia cell): 3.39 µM
TGI (Leukemia cell): 27.5 µM
TGI (Melanoma cell; [17]): 63.1 µM
GI [4]: 13.18 µM
GI50 [4]: 13.2 µM
TGI [4]: 85.1 µM
GI [5]: 12.59 µM
GI50 [5, 15]: 12.6 µM
GI [6]: 4.57 µM
GI50 [6]: 4.57 µM
TGI [6]: 38 µM
GI [7]: 9.12 µM
GI50 [7]: 9.12 µM
TGI [7]: 52.5 µM

GI50 (Leukemia cell): 5.01 µM
GI50 (Melanoma cell): 13.18 µM
GI50 (Melanoma cell; [16]): 13.2 µM
SMILES: Cc1cn2c(/C=C3/C(=O)N(C)c4ccccc43)c(C)nc2s1
GI50 [1]: 8.71 µM
GI50 [1, 14]: 8.71 µM
TGI [1, 15]: 51.3 µM
GI (NSCLC): 17.78 µM
GI50 (NSCLC): 17.8 µM
TGI (NSCLC): 75.9 µM
GI [3]: 4.57 µM
GI50 [3]: 4.57 µM
TGI [3]: 69.2 µM
GI (Leukemia cell): 5.01 µM
TGI (Leukemia cell): 20.9 µM
TGI (Melanoma cell; [17]): 72.4 µM
GI [4]: 22.39 µM
GI50 [4]: 22.4 µM
TGI [4]: 97.7 µM
GI [5]: 21.38 µM
GI50 [5, 15]: 21.4 µM
GI [6]: 5.5 µM
GI50 [6]: 5.5 µM
TGI [6]: 55 µM
GI [7]: 15.49 µM
GI50 [7]: 15.5 µM
TGI [7]: 74.1 µM

Activity [2]: Dose-dependent effect
GI50 (Leukemia cell): 1.15 µM
GI50 (Melanoma cell): 6.31 µM
GI50 (Melanoma cell; [16]): 6.31 µM
SMILES: COc1ccc2c(c1)/C(=C\c1c(C)nc3sc(C)nn13)C(=O)N2
GI50 [1]: 2.51 µM
GI50 [1, 14]: 2.51 µM
TGI [1, 15]: 38 µM
GI (NSCLC): 5.37 µM
GI50 (NSCLC): 5.37 µM
TGI (NSCLC): 56.2 µM
Activity (HT-29 [9]): Dose-dependent effect
GI [3]: 0.69 µM
GI50 [3]: 0.692 µM
TGI [3]: 41.7 µM
Activity (HT-29 [10]): Active
GI (Leukemia cell): 1.15 µM
TGI (Leukemia cell): 38 µM
TGI (Melanoma cell; [17]): 69.2 µM
GI [4]: 6.17 µM
GI50 [4]: 6.17 µM
TGI [4]: 91.2 µM
GI [5]: 3.89 µM
GI50 [5, 15]: 3.89 µM
GI [6]: 2.63 µM
GI50 [6]: 2.63 µM
TGI [6]: 75.9 µM
GI [7]: 5.01 µM
GI50 [7]: 5.01 µM
TGI [7]: 72.4 µM
Activity (HT-29 [11]): 58%
Activity (HT-29 [12]): Active
Activity (HT-29 [13]): Active
